Activity calls are given as the source filed them. No cut-off for these calls is given here.
Legend:
[1] = target: T1, Serine protease hepsin (Homo sapiens, UniProt P05981, D161E/R162K); test: Inhibition of recombinant C-terminal His10-tagged human Hepsin (R45 to […] residues) D161E/ R162K double mutant expressed in mouse NS0 cells using Boc-QRR-AMC as substrate after 15 mins by automated fluorescence assay
In short: (§1)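 On-line assay integrated with the flow-synthesis platform: a 20 µL aliquot of each product solution captured automatically, HPLC-purified, then diluted and assayed.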

[2] = target: T2, Urokinase-type plasminogen activator (Homo sapiens, UniProt P00749); test: Inhibition of recombinant C-terminal His10-tagged human uPA (M1 to L431 residues) expressed in mouse NS0 cells using Z-GGR-AMC as substrate after 15 mins by automated fluorescence assay; in short: as §1
[3] = organism: Homo sapiens; test: Selectivity ratio of IC50 for recombinant C-terminal His10-tagged human uPA (M1 to L431 residues) to IC50 for recombinant C-terminal His10-tagged human Hepsin (R45 to […] residues) D161E/ R162K double mutant by automated fluorescence assay
[4] = Chromatographic hydrophobicity index, log D of the compound at pH 7 by HPLC/UV analysis; format: physicochemical; settings: buffer
[5] = target: T1, Serine protease hepsin; test: Inhibition of recombinant C-terminal His10-tagged human Hepsin (R45 to […] residues) D161E/ R162K double mutant expressed in mouse NS0 cells using Boc-QRR-AMC as substrate after 15 mins by manual fluorescence assay
[6] = target: T2, Urokinase-type plasminogen activator; test: Inhibition of recombinant C-terminal His10-tagged human uPA (M1 to L431 residues) expressed in mouse NS0 cells using Z-GGR-AMC as substrate after 15 mins by manual fluorescence assay
[7] = organism: Homo sapiens; test: Selectivity ratio of IC50 for recombinant C-terminal His10-tagged human uPA (M1 to L431 residues) to IC50 for recombinant C-terminal His10-tagged human Hepsin (R45 to […] residues) D161E/ R162K double mutant by manual fluorescence assay
[8] = target: T3, Serine protease hepsin (Homo sapiens, UniProt P05981); test: Inhibition of doxycycline induced Hepsin in human MCF10A cells using Boc-QRR-AMC as substrate preincubated for 24 hrs followed by doxycycline induction for 24 hrs and subsequent addition of substrate by fluorescence assay; format: cell-based
[9] = target: T3, Serine protease hepsin; test: Inhibition of doxycycline induced Hepsin in human MCF10A cells assessed as prevention in loss of HAI-1 level at 10 uM preincubated for 30 mins followed by doxycycline addition measured after 6 hrs by Immunoblot assay; format: cell-based
In short: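 MCF10A-Indu20-hepsin cells (Dox-inducible hepsin) pretreated 30 min with compound or DMSO, then hepsin induced with 100 ng/mL doxycycline for 6 h; HAI-1 protein scored by immunoblot.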

[10] = target: T3, Serine protease hepsin; test: Inhibition of hepsin-mediated conversion of Pro-HGF into active form in human Hs578T cells assessed as decrease in MET phosphorylation at 1 to 10 uM preincubated for 30 mins followed by recombinant human pro-HGF addition measured after 30 mins by immunoblot method; format: cell-based
In short: (§2)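 Hs578T or HCC1937 breast cells incubated with DMSO or inhibitor, then 50 ng/mL recombinant human Pro-HGF added; MET pathway activation (phospho-MET) assessed by immunoblotting.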

[11] = target: T3, Serine protease hepsin; test: Inhibition of hepsin-mediated conversion of Pro-HGF into active form in human Hs578T cells assessed as decrease in MET phosphorylation at 100 nM preincubated for 30 mins followed by recombinant human pro-HGF addition measured after 30 mins by immunoblot method; format: cell-based; in short: as §2
[12] = target: T3, Serine protease hepsin; test: Inhibition of hepsin-mediated conversion of Pro-HGF into active form in human HCC1937 cells assessed as decrease in MET phosphorylation at 100 nM preincubated for 30 mins followed by recombinant human pro-HGF addition measured after 30 mins by immunoblot method; format: cell-based; in short: as §2
[13] = target: T2, Urokinase-type plasminogen activator; test: Inhibition of uPA (unknown origin)
In short: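 uPA inhibition was run as an on-line biochemical assay integrated into the automated flow-synthesis platform. A 20 µL aliquot of each product solution was automatically captured, HPLC-purified, diluted and assayed. Some samples were instead screened manually, either from platform-synthesized material or from off-line synthesis. The read-out is IC50.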

T3 sequence (P05981 1-162 limits assumed): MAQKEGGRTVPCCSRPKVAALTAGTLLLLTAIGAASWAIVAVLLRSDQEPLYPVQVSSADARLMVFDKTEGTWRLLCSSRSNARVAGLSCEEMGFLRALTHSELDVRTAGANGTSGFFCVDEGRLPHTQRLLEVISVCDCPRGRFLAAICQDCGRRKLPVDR
T3 sequence (P05981 163-417 limits assumed): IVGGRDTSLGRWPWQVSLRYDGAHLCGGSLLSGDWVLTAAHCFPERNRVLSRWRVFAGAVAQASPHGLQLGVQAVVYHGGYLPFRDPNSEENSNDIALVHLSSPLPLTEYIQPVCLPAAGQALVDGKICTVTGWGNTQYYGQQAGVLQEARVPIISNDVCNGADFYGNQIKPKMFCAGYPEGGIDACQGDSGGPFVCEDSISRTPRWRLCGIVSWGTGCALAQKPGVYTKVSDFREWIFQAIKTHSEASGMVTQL

Row | Compound | IC50 [1] [µM] | IC50 [2] [µM] | Ratio IC50 [3] | chromatographic logD [4] | also measured
1 | N=C(N)c1ccc(NC(=O)[C@H](NS(=O)(=O)c2ccc(Cl)cc2)C2CCCCC2)cc1 | 0.1 | 18 | 180 | 1.5 | –
2 | Cc1ccc(S(=O)(=O)NC(CC(C)C)C(=O)Nc2ccc(C(=N)N)cc2)cc1 (stereo not given) | 0.6 to 0.9 | 11 to 20 | 12 to 33 | 1.2 | –
3 | Cc1ccc(S(=O)(=O)NC(C(=O)Nc2ccc(C(=N)N)cc2)C2CCOCC2)cc1 (stereo not given) | 1.4 | > 19 | > 13 | 0.4 | –
4 | Cc1ccc(S(=O)(=O)NC(CC2CCCC2)C(=O)Nc2ccc(C(=N)N)cc2)cc1 (stereo not given) | 0.7 | 16 | 23 | 1.5 | –
5 | CCCCC(NS(=O)(=O)c1ccc(C)cc1)C(=O)Nc1ccc(Br)cc1 (stereo not given) | 58 | 58 | 1 | – | –
6 | N=C(N)c1ccc(/C=C2\CCCC/C(=C\c3ccc(C(=N)N)cc3)C2=O)cc1 | 0.272 | 0.484 | – | – | –
7 | Cc1ccc(S(=O)(=O)NC(C(=O)Nc2ccc(C(=N)N)cc2)C(C)C)cc1 (stereo not given) | 1.8 | 7.2 | 4 | 0.8 | –
8 | Cc1ccc(S(=O)(=O)N2CCCC2C(=O)Nc2ccc(C(=N)N)cc2)cc1 (stereo not given) | 1.5 to 3 | 5.3 to 28 | 3 to 9 | 0.5 | –
9 | Cc1ccc(S(=O)(=O)NC(C(=O)Nc2ccc(C(=N)N)cc2)C2CCCC2)cc1 (stereo not given) | 0.86 | 64 | 74 | 0.4 | –
10 | N=C(N)c1ccc(NC(=O)[C@H](NS(=O)(=O)c2ccc(C(F)(F)F)cc2)C2CCCCC2)cc1 | 0.68 | 4.7 | 7 | 1.7 | IC50 [5]: 0.85 µM; IC50 [6]: > 1950 µM; Ratio IC50 [7]: > 2300; IC50 [8]: 3.15 µM; inhibition [9]: inactive; inhibition [10]: Active
11 | Cc1ccc(S(=O)(=O)N(C)C(CC(C)C)C(=O)Nc2ccc(C(=N)N)cc2)cc1 (stereo not given) | > 19 | 24 | < 1 | 1.8 | –
12 | COC(=O)N1CCN(C(=O)[C@H](Cc2cccc(C(=N)N)c2)NS(=O)(=O)c2ccc3ccccc3c2)CC1 | 6.19 | – | – | – | –
13 | N=C(N)c1cccc(C[C@H](NS(=O)(=O)c2ccc3ccccc3c2)C(=O)N2CCCC(C(=O)NCc3cccs3)C2)c1 (stereo not given in full) | 0.676 | 2.43 | – | – | IC50 [5]: 0.33 µM; IC50 [6]: 6 µM; Ratio IC50 [7]: 18
14 | N=C(N)c1ccc(NC(=O)[C@H](NS(=O)(=O)c2ccccc2)C2CCCCC2)cc1 | 1.1 | 22 | 20 | 1.2 | –
15 | Cc1ccc(S(=O)(=O)NC(CCc2ccccc2)C(=O)Nc2ccc(C(=N)N)cc2)cc1 (stereo not given) | 1.13 | > 10 | – | – | IC50 [5]: 0.87 µM; IC50 [6]: 26 µM; Ratio IC50 [7]: 30
16 | N=C(N)NCCC[C@@H](NC(=O)c1ccc2ccccc2c1O)C(=O)N1CCC[C@@H]1C(N)=O | > 10 | – | – | – | –
17 | COC(=O)C(Cc1cccc(C(=N)N)c1)NC(=O)CNS(=O)(=O)c1ccc(C)cc1 (stereo not given) | 3.14 | > 10 | – | – | –

Row | Compound | IC50 [1] [µM] | IC50 [2] [µM] | Ratio IC50 [3] | chromatographic logD [4] | also measured
18 | CCCCC(NS(=O)(=O)c1ccc(C)cc1)C(=O)Nc1ccc(C(=N)N)cc1F (stereo not given) | 0.9 | 8 | 9 | 1.4 | –
19 | CC1CNc2c(cccc2S(=O)(=O)N[C@@H](CCCN=C(N)N)C(=O)N2CC[C@H](C)CC2C(=O)O)C1 (stereo not given in full) | > 10 | – | – | – | –
20 | COc1ccc(S(=O)(=O)N[C@@H](C(=O)Nc2ccc(C(=N)N)cc2)C2CCCCC2)cc1 | 0.3 | 12 | 40 | 1.3 | –
21 | N=C(N)c1ccc2cc(OC(=O)c3ccc(N=C(N)N)cc3)ccc2c1 [NAFAMOSTAT] | 0.005 | – | – | – | –
22 | CCCCC(NS(=O)(=O)c1ccc(C)cc1)C(=O)Nc1ccc(C(=N)N)cc1 (stereo not given) | 0.5 to 0.9 | 3 to 5 | 3 to 10 | 1.2 | –
23 | N=C(N)c1ccc(C[C@@H](NC(=O)CNS(=O)(=O)c2ccc3ccccc3c2)C(=O)N2CCCCC2)cc1 | 4.46 | – | – | – | –
24 | Cc1ccc(S(=O)(=O)NCC(Cc2ccccc2)C(=O)Nc2ccc(C(=N)N)cc2)cc1 (stereo not given) | 3 | 1 | 0.3 | 1.6 | –
25 | CCCCC(NS(=O)(=O)c1ccc(C)cc1)C(=O)Nc1cccc(C(=N)N)c1 (stereo not given) | 73 | 19 | 0.26 | 1.1 | –
26 | Cc1ccc(S(=O)(=O)NC(C(=O)Nc2ccc(C(=N)N)cc2)c2ccccc2)cc1 (stereo not given) | – | – | – | 0.9 | IC50 [5]: 0.25 µM; IC50 [6]: 60 µM
27 | Cc1ccc(C(=O)N[C@@H](C(=O)Nc2ccc(C(=N)N)cc2)C2CCCCC2)cc1 | 5 | 24.5 | 5 | 1.7 | –
28 | Cc1ccc(S(=O)(=O)NC(CC(=O)Nc2ccc(C(=N)N)cc2)C2CCCCC2)cc1 (stereo not given) | 11 | 68 | 6 | 1.4 | –
29 | Cc1ccc(S(=O)(=O)N[C@H](C(=O)Nc2ccc(C(=N)N)cc2)C2CCCCC2)cc1 | – | – | – | 1.3 | IC50 [5]: 0.22 µM
30 | C[C@@H](Oc1cc(-c2cnn(C3CCNCC3)c2)cnc1N)c1c(Cl)ccc(F)c1Cl | – | – | – | – | inhibition [11]: Active; inhibition [12]: Active
31 | Cc1ccc(NC(=O)N[C@@H](C(=O)Nc2ccc(C(=N)N)cc2)C2CCCCC2)cc1 | 2 | 43 | 22 | 1.5 | –
32 | CN(C)C(=O)N1CCN(C(=O)[C@@H](Cc2cccc(C(=N)N)c2)NS(=O)(=O)c2ccc3ccccc3c2)CC1 | 6.55 | – | – | – | IC50 [13]: > 10 µM
33 | CCOC(=O)c1ccc(OC(=O)CCCCCNC(=N)N)cc1 [GABEXATE] | 0.383 | – | – | – | –
